Assay results from different studies.

| SMILES | target or system | effect on | technique | concentration | notes | endpoint | result |
| --- | --- | --- | --- | --- | --- | --- | --- |
| COc1cc(C=CC(=O)CC(c2ccc(N(C)C)cc2)n2ccnc2)ccc1O (stereo not drawn) | – | DPPH scavenging | – | 12.5 µg/mL | – | inhibition | 42.7% |
| CCN(O)N=Nc1ccc(S(=O)(=O)Nc2onc(C)c2C)cc1 | – | DPPH scavenging | absorbance | 180 µg/mL | – | inhibition | 22.5% |
| COc1cc(C=Cc2cc(-c3ccccc3)nc(O)n2)ccc1O | – | DPPH scavenging | – | 50 µg/mL | – | inhibition | 61.6% |
| O=S(=O)(Nc1nccs1)c1ccc(N=NN(O)c2ccccc2)cc1 | – | DPPH scavenging | absorbance | 20 µg/mL | – | inhibition | 24.1% |
| Oc1ccc(Br)cc1C=NCCN1CCOCC1 | – | DPPH scavenging | absorbance | 120 µM | – | inhibition | 28.6% |
| CCCN(O)N=Nc1ccc(S(=O)(=O)Nc2cc(C)on2)cc1 | – | DPPH scavenging | absorbance | 300 µg/mL | – | inhibition | 27.6% |
| O=C1O[C@H]([C@@H](O)CO)C(O)=C1O | – | DPPH scavenging | absorbance | 80 µM | – | inhibition | 53.7% |
| C[C@@H](O)[C@H]1C(=O)N2C(C(=O)O)=C(S[C@@H]3CN[C@H](C(=O)N(C)C)C3)[C@H](C)[C@H]12 | Serratia fonticola | microbial growth | broth dilution | – | clinical isolate | MIC | 32 µg/mL |
| O=C1O[C@H]([C@@H](O)CO)C(O)=C1O | – | DPPH scavenging | – | 12.5 µg/mL | – | inhibition | 38.9% |
| COc1ccc(-c2ccc(-c3ccc(C(=N)N)nc3)s2)cc1 | 786-0 | cell growth or viability | – | – | – | GI50 | 1880 nM |
| COc1cc(C=Cc2cc(-c3ccc(N(C)C)cc3)nc(O)n2)ccc1O | – | DPPH scavenging | – | 100 µg/mL | – | inhibition | 71.7% |
| O=C(Nc1ccc2c(c1)OC(F)(F)O2)Nc1ccc(Cl)c(C(F)(F)F)c1 | Salmonella | microbial growth | – | – | clinical isolate | MIC | > 100 µM |
